From ChEMBL document CHEMBL1136257, “New highly active taxoids from 9beta-dihydrobaccatin-9,10-acetals. Part 3” (Bioorg Med Chem Lett, 2003)
Values after ≈ are worked out from the molar mass of the structure shown.

What was measured:
[1] = test system: Mus musculus; assay: Mortality was determined in mice inoculated with B16 melanoma BL6 cells sc at a dose 18 mg/kg by peroral administration; 2/6; format: functional; details: route oral
[2] = test system: Mus musculus; assay: Mean tumor weight was determined in mice inoculated with B16 melanoma BL6 cells sc at a dose 18 mg/kg po [IR (%) = (1-TWt/TWc)*100]; format: functional
Method in brief: (§1)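 C57BL/6 mice (six per group) received subcutaneous B16 melanoma BL6 cells on day 0 and a single iv or oral dose on day 4. Tumors were excised and weighed on day 15. Inhibition rate IR (%) = (1 − mean treated tumor weight/mean control tumor weight) × 100.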

[3] = Solubility of compound in JP1 at pH 1.2 using UV assay; format: physicochemical; details: JP1, pH 1.2
[4] = test system: Mus musculus; assay: Mortality rate in mice inoculated with B16 melanoma BL6 cells sc at a dose 12 mg/kg by intravenous administration; 0/6; format: functional
[5] = Solubility in water using UV assay; format: physicochemical
[6] = test system: Mus musculus; assay: Mortality rate in mice inoculated with B16 melanoma BL6 cells sc at a dose 18 mg/kg by intravenous administration; 0/6; format: functional
[7] = test system: Mus musculus; assay: Maximum rate of body weight loss was determined in mice inoculated with B16 melanoma BL6 cells sc at a dose 18 mg/kg by peroral administration; format: functional; details: route oral
Method in brief: (§2)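 On day 0, B16 melanoma BL6 cells (cultured line) were implanted subcutaneously into C57BL/6 mice, six per group. A single iv or oral dose was given on day 4, and body weight was followed. BWLmax (%) is the maximum rate of body weight loss; a value below 0 means no loss.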

[8] = test system: PC-6; assay: Cytotoxic activity against human lung cancer PC-6 cell line; format: functional
Method in brief: (§3)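 Growth inhibition (IC50) of mouse leukemia P388 and human lung cancer PC-6 and PC-12 cells after 72 h continuous exposure to compound; IC50 taken as the concentration giving 50% growth inhibition.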

[9] = test system: Mus musculus; assay: Mortality was determined in mice inoculated with B16 melanoma BL6 cells sc at a dose 12 mg/kg by peroral administration; 0/6; format: functional; details: route oral
[10] = test system: Mus musculus; assay: Mean tumor weight was determined in mice inoculated with B16 melanoma BL6 cells sc at a dose 12 mg/kg po [IR (%) = (1-TWt/TWc)*100]; format: functional; method in brief: as §1
[11] = test system: Mus musculus; assay: Mean tumor weight was determined in mice inoculated with B16 melanoma BL6 cells sc at a dose 8 mg/kg po [IR (%) = (1-TWt/TWc)*100]; format: functional; method in brief: as §1
[12] = test system: Mus musculus; assay: Mortality rate in mice inoculated with B16 melanoma BL6 cells sc at a dose 8 mg/kg by peroral administration; 0/6; format: functional; details: route oral
[13] = test system: Mus musculus; assay: Maximum rate of body weight loss was determined in mice inoculated with B16 melanoma BL6 cells sc at a dose 12 mg/kg by peroral administration; format: functional; details: route oral; method in brief: as §2
[14] = test system: P388; assay: Cytotoxic activity against mouse leukemia P388 cell line; format: functional; method in brief: as §3
[15] = test system: Mus musculus; assay: Maximum rate of body weight loss was determined in mice inoculated with B16 melanoma BL6 cells sc at a dose 8 mg/kg by peroral administration; format: functional; details: route oral; method in brief: as §2
[16] = test system: Mus musculus; assay: Mean tumor weight was determined in mice inoculated with B16 melanoma BL6 cells sc at a dose 12 mg/kg iv [IR (%) = (1-TWt/TWc)*100]; format: functional; method in brief: as §1
[17] = test system: Mus musculus; assay: Maximum rate of body weight loss was determined in mice inoculated with B16 melanoma BL6 cells sc at a dose 12 mg/kg by intravenous administration; format: functional; method in brief: as §2
[18] = Solubility of compound in JP2 at pH 6.8 using UV assay; format: physicochemical; details: JP2, pH 6.8
[19] = test system: PC-12; assay: Cytotoxic activity against human lung cancer PC-12 cell line
[20] = test system: Mus musculus; assay: Mortality was determined in mice inoculated with B16 melanoma BL6 cells sc at a dose 27 mg/kg by peroral administration; 0/6; format: functional; details: route oral
[21] = test system: Mus musculus; assay: Mean tumor weight was determined in mice inoculated with B16 melanoma BL6 cells sc at a dose 27 mg/kg po [IR (%) = (1-TWt/TWc)*100]; format: functional; method in brief: as §1
[22] = test system: Mus musculus; assay: Mean tumor weight was determined in mice inoculated with B16 melanoma BL6 cells sc at a dose 18 mg/kg iv [IR (%) = (1-TWt/TWc)*100]; format: functional; method in brief: as §1
[23] = test system: Mus musculus; assay: Mortality was determined in mice inoculated with B16 melanoma BL6 cells sc at a dose 12 mg/kg by intravenous administration; 0/6; format: functional
[24] = test system: Mus musculus; assay: Mean tumor weight was determined in mice inoculated with B16 melanoma BL6 cells sc at a dose 8 mg/kg iv [IR (%) = (1-TWt/TWc)*100]; format: functional; method in brief: as §1
[25] = test system: Mus musculus; assay: Mean tumor weight was determined in mice inoculated with B16 melanoma BL6 cells sc at a dose 40.5 mg/kg po [IR (%) = (1-TWt/TWc)*100]; format: functional; method in brief: as §1
[26] = test system: Mus musculus; assay: Mortality was determined in mice inoculated with B16 melanoma BL6 cells sc at a dose 18 mg/kg by peroral administration; 0/6; format: functional; details: route oral
[27] = test system: Mus musculus; assay: Mortality was determined in mice inoculated with B16 melanoma BL6 cells sc at a dose 18 mg/kg by intravenous administration; 0/6; format: functional
[28] = test system: Mus musculus; assay: Maximum rate of body weight loss was determined in mice inoculated with B16 melanoma BL6 cells sc at a dose 27 mg/kg by peroral administration; format: functional; details: route oral; method in brief: as §2
[29] = test system: Mus musculus; assay: Maximum rate of body weight loss was determined in mice inoculated with B16 melanoma BL6 cells sc at a dose 18 mg/kg by intravenous administration; format: functional; method in brief: as §2
[30] = test system: Mus musculus; assay: Maximum rate of body weight loss was determined in mice inoculated with B16 melanoma BL6 cells sc at a dose 40.5 mg/kg by peroral administration; format: functional; details: route oral; method in brief: as §2
[31] = test system: Mus musculus; assay: Maximum rate of body weight loss was determined in mice inoculated with B16 melanoma BL6 cells sc at a dose 8 mg/kg by intravenous administration; format: functional; method in brief: as §2
[32] = test system: Mus musculus; assay: Maximum rate of body weight loss was determined in mice inoculated with B16 melanoma BL6 cells sc at a dose 27 mg/kg by intravenous administration; format: functional; method in brief: as §2
[33] = test system: Mus musculus; assay: Mortality was determined in mice inoculated with B16 melanoma BL6 cells sc at a dose 8 mg/kg by intravenous administration; 0/6; format: functional
[34] = test system: Mus musculus; assay: Mean tumor weight was determined in mice inoculated with B16 melanoma BL6 cells sc at a dose 27 mg/kg iv [IR (%) = (1-TWt/TWc)*100]; format: functional; method in brief: as §1
[35] = test system: Mus musculus; assay: Mortality was determined in mice inoculated with B16 melanoma BL6 cells sc at a dose 40.5 mg/kg by peroral administration; 0/6; format: functional; details: route oral
[36] = test system: Mus musculus; assay: Mortality was determined in mice inoculated with B16 melanoma BL6 cells sc at a dose 27 mg/kg by intravenous administration; 0/6; format: functional
[37] = test system: Mus musculus; assay: Mean tumor weight was determined in mice inoculated with B16 melanoma BL6 cells sc at a dose 600 mg/kg po [IR (%) = (1-TWt/TWc)*100]; format: functional; method in brief: as §1
[38] = test system: Mus musculus; assay: Mortality was determined in mice inoculated with B16 melanoma BL6 cells sc at a dose 600 mg/kg by peroral administration; 0/6; format: functional; details: route oral
[39] = test system: Mus musculus; assay: Mean tumor weight was determined in mice inoculated with B16 melanoma BL6 cells sc at a dose 100 mg/kg iv [IR (%) = (1-TWt/TWc)*100]; format: functional; method in brief: as §1
[40] = test system: Mus musculus; assay: Maximum rate of body weight loss was determined in mice inoculated with B16 melanoma BL6 cells sc at a dose 600 mg/kg by peroral administration; format: functional; details: route oral; method in brief: as §2
[41] = test system: Mus musculus; assay: Maximum rate of body weight loss was determined in mice inoculated with B16 melanoma BL6 cells sc at a dose 100 mg/kg by intravenous administration; format: functional; method in brief: as §2
[42] = test system: Mus musculus; assay: Mortality was determined in mice inoculated with B16 melanoma BL6 cells sc at a dose 100 mg/kg by intravenous administration; 0/6; format: functional
[43] = test system: Mus musculus; assay: Mean tumor weight was determined in mice inoculated with B16 melanoma BL6 cells sc at a dose 5.3 mg/kg iv [IR (%) = (1-TWt/TWc)*100]; format: functional; method in brief: as §1
[44] = test system: Mus musculus; assay: Mortality was determined in mice inoculated with B16 melanoma BL6 cells sc at a dose 8 mg/kg by peroral administration; 0/6; format: functional; details: route oral
[45] = test system: Mus musculus; assay: Maximum rate of body weight loss was determined in mice inoculated with B16 melanoma BL6 cells sc at a dose 5.3 mg/kg by intravenous administration; format: functional; method in brief: as §2
[46] = test system: Mus musculus; assay: Mortality was determined in mice inoculated with B16 melanoma BL6 cells sc at a dose 5.3 mg/kg by intravenous administration; 0/6; format: functional

| Compound | IR [2] [%] | solubility [3] [µg/mL] | solubility [5] [µg/mL] | BWLmax [7] [%] | GI50 [8] [ng/mL] | Mortality [9] | IR [10] [%] | IR [11] [%] | BWLmax [13] [%] | GI50 [14] [ng/mL] | BWLmax [15] [%] | IR [16] [%] | BWLmax [17] [%] | solubility [18] [µg/mL] | GI50 [19] [ng/mL] | Mortality [20] | IR [21] [%] | IR [22] [%] | Mortality [23] | IR [24] [%] | further results |
| --- | --- | --- | --- | --- | --- | --- | --- | --- | --- | --- | --- | --- | --- | --- | --- | --- | --- | --- | --- | --- | --- |
| CC(=O)O[C@@]12CO[C@@H]1CC[C@@]1(C)[C@@H]3O[C@H](CN4CCOCC4)O[C@@H]3C3=C(C)[C@@H](OC(=O)[C@](C)(O)[C@@H](NC(=O)OC(C)(C)C)c4ccccn4)C[C@@](O)([C@@H](OC(=O)c4ccccc4)[C@@H]12)C3(C)C | 98 | 1800 (≈ 1960 µM) | 6 (≈ 6.52 µM) | 18.1 | 0.11 (≈ 0.00012 µM) | 0 | 92.2 | 42.2 | <0 | 0.12 (≈ 0.00013 µM) | <0 | 96.4 | 13.5 | 5 (≈ 5.43 µM) | 0.06 (≈ 6.52e-05 µM) |  |  |  |  |  | Mortality [1]: 2; Mortality [4]: 0; Mortality [6]: 0; Mortality [12]: 0 |
| CC(=O)O[C@@]12CO[C@@H]1CC[C@@]1(C)[C@@H]3O[C@H](CN4CCOCC4)O[C@@H]3C3=C(C)[C@@H](OC(=O)[C@](C)(O)[C@@H](NC(=O)c4ccccc4)c4ccccn4)C[C@@](O)([C@@H](OC(=O)c4ccccc4)[C@@H]12)C3(C)C | 59.7 | > 1800 | < 4 | <0 | 0.45 (≈ 0.000487 µM) | 0 | 23.4 |  | <0 | 0.19 (≈ 0.000206 µM) |  | 75.4 | <0 | < 4 | 0.57 (≈ 0.000617 µM) | 0 | 91.3 | 89.8 | 0 | 61.3 | IR [25]: 96.9%; Mortality [26]: 0; Mortality [27]: 0; BWLmax [28]: <0%; BWLmax [29]: <0%; BWLmax [30]: 4.1%; BWLmax [31]: <0%; BWLmax [32]: 2.4%; Mortality [33]: 0; IR [34]: 95.8%; Mortality [35]: 0; Mortality [36]: 0 |
| CC(=O)O[C@@]12CO[C@@H]1C[C@H](O)[C@@]1(C)C(=O)[C@H](O)C3=C(C)[C@@H](OC(=O)[C@H](O)[C@@H](NC(=O)OC(C)(C)C)c4ccccc4)C[C@@](O)([C@@H](OC(=O)c4ccccc4)[C@H]21)C3(C)C.O.O.O [DOCETAXEL] |  | < 4 | < 4 |  | 0.41 |  |  |  |  | 0.78 |  |  |  | < 4 | 14.9 |  |  |  |  |  | IR [37]: 6.2%; Mortality [38]: 0; IR [39]: 95.1%; BWLmax [40]: <0%; BWLmax [41]: <0%; Mortality [42]: 0 |
| CC(=O)O[C@@]12CO[C@@H]1CC[C@@]1(C)[C@@H]3O[C@H](CN4CCOCC4)O[C@@H]3C3=C(C)[C@@H](OC(=O)[C@H](O)[C@@H](NC(=O)OC(C)(C)C)c4ccccn4)C[C@@](O)([C@@H](OC(=O)c4ccccc4)[C@@H]12)C3(C)C | 93.3 | 1700 (≈ 1880 µM) | 14 (≈ 15.5 µM) | 0.3 | 0.39 (≈ 0.00043 µM) | 0 | 84.9 | 27.2 | <0 | 0.18 (≈ 0.000199 µM) | <0 | 94.4 | <0 | 11 (≈ 12.1 µM) | 0.21 (≈ 0.000232 µM) | 0 | 97.3 | 95.6 | 0 | 87.2 | IR [43]: 62.4%; Mortality [44]: 0; Mortality [26]: 0; BWLmax [45]: <0%; Mortality [27]: 0; BWLmax [28]: 4.5%; BWLmax [29]: 3.7%; BWLmax [31]: <0%; Mortality [46]: 0; Mortality [33]: 0 |
